Results on twelve molecules are retold here after ChEMBL document CHEMBL1152958 (Bioorg Med Chem, 2009).

By inhibition is commonly meant the change of the read-out against control, counted positive when it falls. The term IC50 denotes the point on the concentration scale where inhibition reaches its midpoint.

Some results are limits rather than exact numbers.

The target of test [1] is T1, Prostaglandin G/H synthase 1 (Ovis aries) (UniProt P05979).
T1 sequence (whole entry): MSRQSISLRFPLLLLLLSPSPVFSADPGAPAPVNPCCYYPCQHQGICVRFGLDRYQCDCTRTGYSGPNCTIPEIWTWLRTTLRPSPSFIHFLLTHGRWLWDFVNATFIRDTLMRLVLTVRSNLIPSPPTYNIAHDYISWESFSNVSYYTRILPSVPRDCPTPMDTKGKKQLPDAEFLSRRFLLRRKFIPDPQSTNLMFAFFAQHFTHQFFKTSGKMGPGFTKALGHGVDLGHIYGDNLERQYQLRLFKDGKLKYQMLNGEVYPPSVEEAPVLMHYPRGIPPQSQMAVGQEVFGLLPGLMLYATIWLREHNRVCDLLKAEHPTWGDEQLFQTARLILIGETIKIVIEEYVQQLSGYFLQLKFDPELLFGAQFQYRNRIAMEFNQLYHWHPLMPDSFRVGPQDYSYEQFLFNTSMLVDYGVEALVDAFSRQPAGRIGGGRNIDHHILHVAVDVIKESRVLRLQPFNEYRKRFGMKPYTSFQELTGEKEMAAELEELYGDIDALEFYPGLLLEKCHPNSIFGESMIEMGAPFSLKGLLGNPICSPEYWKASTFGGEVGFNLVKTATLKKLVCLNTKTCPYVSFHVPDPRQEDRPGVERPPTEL
Nature of the test: Inhibition of COX1 in ram seminal vesicle at 8 uM by enzyme immunoassay. The format is tissue-based.

Test [2] addresses T2, Prostaglandin G/H synthase 2 (Ovis aries) (UniProt P79208).
T2 sequence (whole entry): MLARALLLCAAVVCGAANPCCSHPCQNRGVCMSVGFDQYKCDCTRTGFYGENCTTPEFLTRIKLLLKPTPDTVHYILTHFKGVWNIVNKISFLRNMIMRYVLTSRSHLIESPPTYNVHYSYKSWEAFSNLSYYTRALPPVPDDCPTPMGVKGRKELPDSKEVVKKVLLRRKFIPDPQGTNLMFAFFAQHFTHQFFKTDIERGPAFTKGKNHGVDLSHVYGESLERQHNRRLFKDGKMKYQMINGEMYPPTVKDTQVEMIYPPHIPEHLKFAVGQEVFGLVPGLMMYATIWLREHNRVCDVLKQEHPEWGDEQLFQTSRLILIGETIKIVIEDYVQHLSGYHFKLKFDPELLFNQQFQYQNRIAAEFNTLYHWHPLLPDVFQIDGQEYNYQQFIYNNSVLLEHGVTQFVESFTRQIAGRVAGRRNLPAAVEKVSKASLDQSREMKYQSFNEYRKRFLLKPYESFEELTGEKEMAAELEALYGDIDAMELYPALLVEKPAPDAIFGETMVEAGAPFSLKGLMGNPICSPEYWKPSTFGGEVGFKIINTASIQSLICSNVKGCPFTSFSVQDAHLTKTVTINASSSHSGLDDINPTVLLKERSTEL
Nature of the test: Inhibition of COX2 in sheep placental vesicle at 8 uM by enzyme immunoassay.

Test [3] has as its target T3, Prostaglandin G/H synthase 1 (Ovis aries, UniProt P05979).
T3 sequence (P05979 whole entry): T1 sequence (whole entry)
Nature of the test: Inhibition of COX1 in ram seminal vesicle by enzyme immunoassay. Summed up:
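PGE2, the main arachidonic acid metabolite, was quantified by competitive enzyme immunoassay.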

The target in test [4] is T4, Prostaglandin G/H synthase 2 (Ovis aries, UniProt P79208).
T4 sequence (P79208 whole entry): T2 sequence (whole entry)
As to the kind of experiment: Inhibition of COX2 in sheep placental vesicle by enzyme immunoassay.

The target of test [5] is T5, Polyunsaturated fatty acid 5-lipoxygenase (Homo sapiens) (UniProt P09917).
T5 sequence (whole entry): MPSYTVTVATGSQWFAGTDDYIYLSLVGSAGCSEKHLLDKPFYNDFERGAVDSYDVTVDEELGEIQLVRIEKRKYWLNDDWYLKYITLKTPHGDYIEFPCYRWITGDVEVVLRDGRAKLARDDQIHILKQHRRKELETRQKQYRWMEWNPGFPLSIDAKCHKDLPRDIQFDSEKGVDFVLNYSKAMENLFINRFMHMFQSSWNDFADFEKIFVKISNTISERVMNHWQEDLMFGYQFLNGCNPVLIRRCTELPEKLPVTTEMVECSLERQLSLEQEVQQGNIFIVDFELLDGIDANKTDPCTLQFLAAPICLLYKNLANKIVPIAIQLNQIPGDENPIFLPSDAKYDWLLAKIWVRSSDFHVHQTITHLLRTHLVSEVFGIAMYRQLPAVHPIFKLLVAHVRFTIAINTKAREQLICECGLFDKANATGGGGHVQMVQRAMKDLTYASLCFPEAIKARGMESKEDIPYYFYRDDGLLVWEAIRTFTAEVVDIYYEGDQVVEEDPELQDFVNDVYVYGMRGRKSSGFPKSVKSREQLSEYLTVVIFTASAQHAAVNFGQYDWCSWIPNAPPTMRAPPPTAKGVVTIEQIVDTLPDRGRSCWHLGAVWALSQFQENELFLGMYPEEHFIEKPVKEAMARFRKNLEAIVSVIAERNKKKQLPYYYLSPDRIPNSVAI
Nature of the test: Inhibition of 5LOX-mediated LTB4 formation in stimulated human polymorphonuclear leukocytes at 8 uM. In a few lines:
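5-LOX-mediated LTB4 formation was measured in stimulated human polymorphonuclear leukocytes in 96-well format. […] For IC50, at least 3 concentrations were tested in at least 3 independent experiments, each in duplicate, and IC50 was derived from a semilogarithmic dose plot. Results are given as means ± S.D.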

The target in test [6] is T6, Polyunsaturated fatty acid 5-lipoxygenase (Homo sapiens, UniProt P09917).
T6 sequence (P09917 whole entry): T5 sequence (whole entry)
Nature of the test: Inhibition of 5LOX-mediated LTB4 formation in stimulated human polymorphonuclear leukocytes. Summed up: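 5-LOX-mediated LTB4 formation was measured in stimulated human polymorphonuclear leukocytes in 96-well format. For IC50, at least 3 concentrations were tested in at least 3 independent experiments, each in duplicate, and IC50 was derived from a semilogarithmic dose plot. Results are given as means ± S.D.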

On to `C=CCc1ccc(O)c(-c2ccc(OC)c(/C=C/C)c2)c1`, for which the inhibition in test [1] is 80.5%; in test [2], 81.5%; in test [5], 99.3%. The results for the IC50 in test [3] (read-out: IC50), in test [4] (read-out: IC50) and in test [6] (read-out: IC50) were 700 nM, 200 nM and 2100 nM, respectively.
For `C=CCc1ccc(O)c(-c2ccc(O)c(/C=C/C)c2)c1`, the inhibition in test [1] was 84.8%; in test [2] it was 75.1%; in test [5], 100%. Moreover, the IC50 came to 600 nM in test [3] (read-out: IC50), 2700 nM in test [4] (read-out: IC50) and 1000 nM in test [6] (read-out: IC50).
`COc1ccc(-c2cc(CC3CO3)ccc2O)cc1CC1CO1` (centres undefined): the IC50 entry in test [3], in test [4] and in test [6] was “Not Active” each time.
In the case of `C=CCc1ccc(O)c(-c2ccc(OC)c(/C=C\C)c2)c1`, the figures for the inhibition in test [1], in test [2] and in test [5] were 68.6%, 62.7% and 99.9%, respectively. The values for the IC50 in test [3] (read-out: IC50), in test [4] (read-out: IC50) and in test [6] (read-out: IC50) were 2800 nM, 900 nM and 1100 nM, respectively.
With `C=CCc1ccc(OC)c(-c2ccc(OC)c(CC=C)c2)c1`, the inhibition in test [1] is 45.1%; in test [2], 47.8%; in test [5] it was 27.8%. In addition, the figures for the IC50 in test [3] (read-out: IC50), in test [4] (read-out: IC50) and in test [6] (read-out: IC50) were 11400 nM, 7700 nM and 15000 nM, respectively.
As to `C=CCc1ccc(O)c(-c2ccc(O)c(CC=C)c2)c1` [HONOKIOL], the inhibition in test [1] came out at 91%; in test [2] it was 88.3%; in test [5], 94%. Further, the IC50 in test [3] (read-out: IC50) was 1800 nM; in test [4] (read-out: IC50), 2100 nM; in test [6] (read-out: IC50), 4200 nM.
Turning to `CCCc1ccc(O)c(-c2ccc(OC)c(CCC)c2)c1`, the inhibition came out at 56.5% in test [1], 11.6% in test [2] and 97.1% in test [5]. The IC50 in test [3] (read-out: IC50) was determined as 7700 nM; in test [6] (read-out: IC50), 1400 nM.
Take `C=CCc1ccc(OC(C)=O)c(-c2ccc(OC)c(CC=C)c2)c1`: the inhibition in test [1] is 18%; in test [2] it was 56.3%; in test [5], 76.3%. The IC50 is 4900 nM in test [4] (read-out: IC50) and 2200 nM in test [6] (read-out: IC50).
For the molecule `C=CCc1ccc(OC(C)=O)c(-c2ccc(OC(C)=O)c(CC=C)c2)c1`, the inhibition in test [1] is 6.8%; in test [2], 13.8%; in test [5] it was 64.9%. Besides, the IC50 in test [6] (read-out: IC50) amounted to 4500 nM.
As to `CCCc1ccc(O)c(-c2ccc(O)c(CCC)c2)c1`, the inhibition in test [1] was found to be 89.6%; in test [2] it was 81.6%; in test [5], 99.9%. The IC50 in test [3] (read-out: IC50) stood at 800 nM; in test [4] (read-out: IC50), 2100 nM; in test [6] (read-out: IC50) it was 1700 nM.
For the molecule `C=CCc1ccc(O)c(-c2ccc(OC)c(CC=C)c2)c1` [METHYLHONOKIOL], the inhibition in test [1] stood at 90.8%; in test [2], 95.3%; in test [5] it was 96.4%. The IC50 in test [3] (read-out: IC50) is 100 nM; in test [4] (read-out: IC50), 60 nM; in test [6] (read-out: IC50), 1500 nM.
Take `CCCc1ccc(OC)c(-c2ccc(OC)c(CCC)c2)c1`: the values for the inhibition in test [1], in test [2] and in test [5] were 27.3%, 49.4% and 24.4%, respectively. Further, the values for the IC50 in test [3] (read-out: IC50) and in test [4] (read-out: IC50) were > 20000 nM and 6900 nM, respectively.
